Active and inactive are the calls of the source. The rule behind the calls is not given here.
Assays:
RBL-2H3 [1] = assay: Antiallergic activity in rat RBL2H3 cells assessed as inhibition of C48/80-induced histamine release preincubated with compound for 30 mins followed by C48/80 stimulation for 1 hr; format: functional, cell-based
Method in brief: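 RBL-2H3 cells seeded at 3×10⁵/mL and adhered overnight at 37 °C, 5% CO₂. Histamine in the supernatant derivatized with o-phthalaldehyde after HCl/NaOH addition. IC50 is the concentration halving histamine release. DMSO blank.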

RBL-2H3 [2] = assay: Antiallergic activity in IgE/Ag-stimulated rat RBL2H3 cells assessed as inhibition of HSA-induced beta-hexosaminidase release preincubated with compound for 30 mins and then stimulated with HSA for 15 mins followed by incubation with P-nitrophenyl-N-acetyl-beta-D-glucosaminide for 2 hrs; format: functional, cell-based
Method in brief: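 RBL-2H3 cells (3×10⁵/mL) sensitized overnight with anti-DNP IgE at 150 ng·mL⁻¹, then washed twice in PIPES buffer pH 7.0 with glucose and 0.2% BSA. Compound applied for 30 min at 37 °C, then DNP-HSA 20 ng·mL⁻¹ for 15 min; stopped on ice. Supernatant incubated with p-nitrophenyl-N-acetyl-β-D-glucosaminide in citrate pH 4.6 for 2 h at 37 °C. Stopped with carbonate pH 10.2; A405 read. IC50 derived.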

RBL-2H3 [3] = assay: Antiallergic activity in rat RBL2H3 cells assessed as inhibition of C48/80-induced mast cell degranulation preincubated with compound for 30 mins and then treated with C48/80 for 1 hr by neutral red dye based method; format: functional
Method in brief: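 RBL-2H3 cells seeded at 3×10⁵/mL and left overnight at 37 °C, 5% CO₂ to adhere. Medium discarded and cells stained with 0.5% neutral red for 3 min. Degranulated cells counted per 100 mast cells. IC50 taken as the concentration giving half-maximal degranulation. DMSO blank.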

[4] = Lipid/water partition co-efficient, log P of the compound; format: physicochemical
[5] = Dissociation constant, pKa of the compound; format: physicochemical
[6] = biological target: Histamine H1 receptor (Homo sapiens) (UniProt P35367); assay: Binding affinity to H1 receptor (unknown origin) at 0.10 umol/L
Chain of Histamine H1 receptor (Homo sapiens) (P35367 whole entry): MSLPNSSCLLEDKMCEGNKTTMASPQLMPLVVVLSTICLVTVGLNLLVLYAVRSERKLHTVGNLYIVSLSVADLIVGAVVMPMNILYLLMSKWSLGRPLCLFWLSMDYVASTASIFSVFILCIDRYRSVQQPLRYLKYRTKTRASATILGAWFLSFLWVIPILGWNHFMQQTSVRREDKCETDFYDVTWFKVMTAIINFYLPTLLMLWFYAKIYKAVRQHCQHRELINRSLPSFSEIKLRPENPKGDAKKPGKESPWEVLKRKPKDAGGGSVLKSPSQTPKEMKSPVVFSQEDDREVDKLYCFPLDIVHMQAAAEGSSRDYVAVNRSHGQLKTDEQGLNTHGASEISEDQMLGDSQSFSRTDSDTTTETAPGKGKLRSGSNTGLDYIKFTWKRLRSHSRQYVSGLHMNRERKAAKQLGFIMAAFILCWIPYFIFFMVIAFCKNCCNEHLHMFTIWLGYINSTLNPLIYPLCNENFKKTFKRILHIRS

Mus musculus = assay: Antiallergic activity in mouse assessed as inhibition of histamine-induced increase in capillary permeability by measuring Evans blue dye concentration at 20 mg/kg administered via gavage for 1 week followed by Evans blue dye injection immediately after subcutaneous histamine injection and measured after 15 mins by UV spectrophotometric analysis; format: functional
Method in brief: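 Mice (20–22 g), 10 per group, half male and half female. Compound suspension gavaged at 20 mg·kg⁻¹ for one week; model group given 0.5% CMC-Na. Backs depilated with 8% sodium sulfide the day before. Histamine phosphate 0.1% (50 μL) injected subcutaneously, with 0.5% Evans blue (25 mg·kg⁻¹) given i.v. via tail vein. Killed after 15 min. Stained skin extracted in acetone–saline for 48 h, centrifuged, OD read at 610 nm.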

Cavia porcellus [7] = assay: In vivo antiallergic activity in guinea pig assessed as protection against histamine-induced bronchospasm at 20 mg/kg, po by Van Arman method relative to control; format: functional
Method in brief: (§1)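 Male guinea pigs (220–260 g), fasted 24 h with water, six per group. Compound given orally at 20 mg·kg⁻¹ in 1% CMC-Na. Animals then exposed in a closed cage to aerosolized 0.3% histamine chloride (5 mL). Convulsion (preconvulsion) time recorded; stable beyond 10 min counted as protected. Protection % derived from mean time versus control.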

[8] = Acute toxicity in ip dosed histamine-induced bronchospasm guinea pig model; format: organism-based, Cavia porcellus; details: in vivo
Cavia porcellus [9] = assay: In vivo antiallergic activity in histamine-induced bronchospasm guinea pig model assessed as duration of convulsions at 20 mg/kg, po by Van Arman method; format: functional; method in brief: as §1
Cavia porcellus [10] = assay: In vivo antiallergic activity in histamine-induced bronchospasm guinea pig model assessed as duration of convulsions at 20 mg/kg by Van Arman method
Cavia porcellus [11] = assay: In vivo antiallergic activity in guinea pig assessed as protection against histamine-induced bronchospasm at 20 mg/kg by Van Arman method relative to control

| Compound | IC50 (RBL-2H3 [1]) [nM] | IC50 (RBL-2H3 [2]) [nM] | logP [4] | pKa [5] | IC50 (RBL-2H3 [3]) [nM] | Activity [6] | Activity (Mus musculus) [mg/L] | Activity (Cavia porcellus [7]) [%] | LD50 [8] [mg/kg] | Time (Cavia porcellus [9]) [s] | Time (Cavia porcellus [10]) [s] | Activity (Cavia porcellus [11]) [%] |
| --- | --- | --- | --- | --- | --- | --- | --- | --- | --- | --- | --- | --- |
| COc1ccc(CN(CCN(C)C)c2ccc(Cl)cn2)cc1 | 19.2 | 45.5 | 3.87 | 9.5 | 10.6 | Active | 71.26 | 79.74 | 324 | 398.69 |  |  |
| COc1ccc(CN(CCN(C)C)c2ccc(C)cn2)cc1 | 48.6 | 61.2 | 3.79 | 9.6 | 28.9 | Active | 62.16 | 74.26 | 335 | 371.28 |  |  |
| COc1ccc(CN(CCN(C)C)c2ccc(C)cc2)cc1 | 89.1 | 141 | 4.43 | 9.8 | 55.3 | Active | 53.59 | 69.62 | 401 | 348.1 |  |  |
| COc1ccc(CCN(CCN(C)C)c2ccc(N)cc2)cc1 | 4010 | 7960 | 3.43 | 9.8 | 2230 |  |  |  |  |  |  |  |
| COc1ccc(CN(CCN(C)C)c2ccc(Cl)cc2)cc1 | 40.2 | 71.2 | 4.47 | 9.6 | 18.1 | Active | 65.34 | 75.32 | 414 | 376.58 |  |  |
| COc1ccc(CN(CCN(C)C)c2ccc(N)cc2)cc1 | 4060 | 8010 | 3.13 | 9.8 | 2310 |  |  |  |  |  |  |  |
| COc1ccc(CCN(CCN(C)C)c2ccc(Cl)cn2)cc1 | 53.1 | 72.1 | 4.16 | 9.4 | 45.3 | Active | 55.67 | 70.22 | 335 | 351.1 |  |  |

Now from value to compound, other results behind:

| IC50 (RBL-2H3 [1]) [nM] | IC50 (RBL-2H3 [2]) [nM] | logP [4] | pKa [5] | Compound | IC50 (RBL-2H3 [3]) [nM] | Activity [6] | Activity (Mus musculus) [mg/L] | Activity (Cavia porcellus [7]) [%] | LD50 [8] [mg/kg] | Time (Cavia porcellus [9]) [s] | Time (Cavia porcellus [10]) [s] | Activity (Cavia porcellus [11]) [%] |
| --- | --- | --- | --- | --- | --- | --- | --- | --- | --- | --- | --- | --- |
| 2110 | 4090 | 2.56 | 9.4 | COc1ccc(CN(CCN(C)C)c2ccc(N)cn2)cc1 | 1340 |  |  |  |  |  |  |  |
| 516 | 1030 | 4.21 | 9.6 | COc1ccc(CCN(CCN(C)C)c2ccccc2)cc1 | 306 |  |  |  |  |  |  |  |
| 1910 | 4010 | 2.79 | 9.6 | COc1ccc(CCN(CCN(C)C)c2ccc(N)cn2)cc1 | 1210 |  |  |  |  |  |  |  |
| 141 | 261 | 4.78 | 9.5 | COc1ccc(CCN(CCN(C)C)c2ccc(Cl)cc2)cc1 | 89.2 |  |  |  |  |  |  |  |
| 159 | 319 | 3.59 | 9.5 | COc1ccc(CCN(CCN(C)C)c2ccccn2)cc1 | 129 |  |  |  |  |  |  |  |
| 289 | 561 | 4.68 | 9.7 | COc1ccc(CCN(CCN(C)C)c2ccc(C)cc2)cc1 | 153 |  |  |  |  |  |  |  |
| 53.6 | 121 |  |  | CN(C)CCC(c1ccc(Cl)cc1)c1ccccn1 (centres undefined) [CHLORPHENIRAMINE] | 31.8 |  | 56.13 |  |  |  | 367.16 | 73.43 |
| 102 | 211 | 4.06 | 9.5 | COc1ccc(CCN(CCN(C)C)c2ccc(C)cn2)cc1 | 83.9 |  |  |  |  |  |  |  |
| 92.6 | 132 | 3.32 | 9.7 | COc1ccc(CN(CCN(C)C)c2ccccn2)cc1 [PYRILAMINE] | 81.5 |  |  |  |  |  |  |  |
| 243 | 411 | 3.9 | 9.7 | COc1ccc(CN(CCN(C)C)c2ccccc2)cc1 | 143 |  |  |  |  |  |  |  |
| 81.9 | 156 |  |  | COc1ccc(CCN2CCC(Nc3nc4ccccc4n3Cc3ccc(F)cc3)CC2)cc1 [ASTEMIZOLE] | 53.3 |  |  |  |  |  |  |  |
